From paper PMC6108325 (Bioorganic & medicinal chemistry, 2014)
Values after ≈ are worked out from the molar mass of the structure shown. Blank lines part the entries; values can stand above or below the molecule they belong to.

Legend:
MRSA PK = MRSA PK (Staphylococcus aureus, UniProt Q6GG09); assay: MRSA PK enzyme inhibition assay; format: biochemical, methicillin-resistant Staphylococcus aureus; settings: for fold more potent than 33c: MRSA PK inhibition relative to 33c; for fold decrease in activity compared to 10a: MRSA PK inhibition relative to 10a
In short: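 His-tagged recombinant MRSA pyruvate kinase construct, prepared as in earlier work. […] IC50 was calculated from a triplicate 15-point titration. Where no IC50 was obtained, % inhibition at the highest concentration tested was reported.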

S. aureus (ATCC29213) = assay: MIC in absence and presence of efflux inhibitor verapamil; format: cell-based, Staphylococcus aureus
S. aureus ATCC 29213 = assay: In vitro susceptibility testing; format: cell-based, Staphylococcus aureus
MRSA strain MW2 (USA400) = assay: In vitro susceptibility testing; format: cell-based, methicillin-resistant Staphylococcus aureus; settings: CAMHB
[1] = tested on: S. aureus LAC Δpyk::Erm^R; assay: Bacterial killing assay, PK-deficient mutant; format: cell-based, Staphylococcus aureus; settings: 1.6 μM
Wild-type S. aureus LAC = assay: Bacterial killing assay, wild type; format: cell-based, Staphylococcus aureus; settings: 1.6 μM, aerobic growth in BHI
[2] = Staphylococcus aureus, ATCC29213, absence of verapamil
[3] = Staphylococcus aureus, ATCC29213

Molecule: 2-(4-(1H-Indol-2-yl)-3-nitrophenyl)-6-bromo-1H-indole [33d]
fold more potent than 33c (MRSA PK): 2–3 fold
% Inhibition of MRSA PK (MRSA PK; at 10 μM (Table 4)): 86.2%
IC50 (MRSA PK; triplicate 15-point titration): 1.8 nM

MIC (S. aureus (ATCC29213); [2]): 16 µg/mL
MIC (S. aureus ATCC 29213; [3]): 16 µg/mL (≈ 41 µM)
Molecule: Brc1ccc2cc(-c3cc4ccc(Br)cc4[nH]3)[nH]c2c1 [10b, 6,6′-Dibromo-1H,1′H-2,2′-biindole]

MIC (S. aureus ATCC 29213; [3]): > 64 µg/mL
Molecule: Brc1ccc2[nH]c(-c3cc4cc(Br)ccc4[nH]3)cc2c1 [10i, 5,5′-Bibromo-1H,1′H-2,2′-biindole]

Molecule: Brc1ccc2cc(-c3cc4ccccc4o3)[nH]c2c1 [22b, 2-(Benzofuran-2-yl)-6-bromo-1H-indole]
fold decrease in activity compared to 10a (MRSA PK): 5–8 fold

Molecule: 5′,6-Dibromo-1-methyl-1H,2′H-2,2′-biindole [12b]
% inhibition at the highest concentration tested (MRSA PK; @ 10 μM): 25% @ 10 μM

Molecule: Brc1ccc2cc(-c3nc4ccccc4s3)[nH]c2c1 [22a, 2-(6-Bromo-1H-indol-2-yl)benzo[d]thiazole]
fold decrease in activity compared to 10a (MRSA PK): 5–8 fold

Molecule: CN[C@H](CC(C)C)C(=O)N[C@H]1C(=O)N[C@@H](CC(N)=O)C(=O)N[C@H]2C(=O)N[C@H]3C(=O)N[C@H](C(=O)N[C@H](C(=O)O)c4cc(O)cc(O)c4-c4cc3ccc4O)[C@H](O)c3ccc(c(Cl)c3)Oc3cc2cc(c3O[C@@H]2O[C@H](CO)[C@@H](O)[C@H](O)[C@H]2O[C@H]2C[C@](C)(N)[C@H](O)[C@H](C)O2)Oc2ccc(cc2Cl)[C@H]1O [vancomycin, reference compound]
MIC (S. aureus (ATCC29213); [3]): 2 µg/mL
MIC (S. aureus (ATCC29213); presence of verapamil (200 mg/L)): 2 µg/mL
MIC (MRSA strain MW2 (USA400)): 2 µg/mL (≈ 1.38 µM)

Molecule: COc1cc(-c2cc3ccccc3[nH]2)ccc1-c1cc2ccc(Br)cc2[nH]1 [33e, 2-(4-(1H-Indol-2-yl)-2-methoxyphenyl)-6-bromo-1H-indole]
fold more potent than 33c (MRSA PK): 2–3 fold

MIC (S. aureus ATCC 29213; [3]): 0.3 µg/mL (≈ 0.911 µM)
Molecule: Fc1ccc2[nH]c(-c3cc4ccc(Br)cc4[nH]3)cc2c1 [10e, 6′-Bromo-5-fluoro-1H,1′H-2,2′-biindole]

Molecule: Brc1cc2cc(-c3cc4cc(Br)c(Br)cc4[nH]3)[nH]c2cc1Br [10l, 5,5′,6,6′-Tetrabromo-1H,1′H-2,2′-biindole]
MIC (S. aureus (ATCC29213); [2]): > 64 µg/mL
shift of MIC by verapamil (S. aureus (ATCC29213); absence vs presence of verapamil (200 mg/L)): at least fourfold
MIC (S. aureus ATCC 29213; [3]): > 64 µg/mL
MIC (S. aureus ATCC 29213; minimum concentration to give >98% inhibition of growth): > 64 µg/mL

MIC (S. aureus ATCC 29213; [3]): 0.3 µg/mL (≈ 0.769 µM)
Molecule: Brc1ccc2[nH]c(-c3cc4ccc(Br)cc4[nH]3)cc2c1 [10c, 5,6-Bibromo-1H,1′H-2,2′-biiindole]

Molecule: Clc1ccc2[nH]c(-c3cc4ccc(Br)cc4[nH]3)cc2c1 [10d, 6′-Bromo-5-chloro-1H,1′H-2,2′-biindole]
bactericidal effect ([1]; TSB without glucose + 1% sodium pyruvate (TSB-G+P)): unable to kill
bactericidal effect ([1]; aerobic growth in BHI): merely acted statically
bactericidal effect (Wild-type S. aureus LAC): highly bactericidal
MIC (S. aureus ATCC 29213; [3]): 0.3 µg/mL (≈ 0.868 µM)
